# Active and inactive are the calls of the source. The rule behind the calls is not given here.
# Columns and labels:
# [1] = biological target: Cellular tumor antigen p53 (Homo sapiens) (UniProt P04637); experiment: Inhibition of p53-mediated apoptosis in human WI38 cells assessed as cell survival at 10 uM after 24 hrs by methylene blue assay; format: cell-based; details: WI-38
# BJ = experiment: Induction of p21 mRNA expression in human BJ cells; format: functional, cell-based
# How it was run: (§1)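 Wild-type and p53-deficient cell pairs stimulated with 5-FU ([…] as printed) or gamma irradiation (10 or 15 Gy); p21 mRNA quantified by real-time PCR; means ± s.d., n = 3.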
# U2OS [2] = experiment: Induction of Noxa gene expression in human U2OS cells; format: functional, cell-based
# How it was run: (§2)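 Northern blot: 10 mg RNA (so in the source) isolated 18 h after UV (8.5 J m–2) or doxorubicin (125 mg ml–1 as printed) from MCF7 or U2OS cells and p53-knockdown (lentiviral shRNA) counterparts; hybridized with 32P-labeled full-length cDNA probes for Bax, Noxa, Puma; 18S rRNA loading control.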
# MCF7 [3] = experiment: Induction of Puma gene expression in UV-induced human MCF7 cells; format: functional, cell-based; how it was run: as §2
# Fibroblast = experiment: Antiapoptotic activity against TNF-alpha induced apoptosis in mouse fibroblast assessed as cell survival at 0.1 uM to 10 uM by methylene blue assay in presence of 0.5 ug/ml cycloheximidine after 24 hrs; format: functional, cell-based
# [4] = biological target: Cellular tumor antigen p53 (Homo sapiens) (UniProt P04637); experiment: Binding affinity to p53 assessed as reduction in mitochondrial-bound p53 level at 50 uM
# How it was run: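 Cell-free reconstitution: freshly isolated HeLa or Saos-2 mitochondria (40 mg as printed) incubated 1 h at 37 °C with purified baculoviral human wild-type p53 (60 ng) plus compound in MS buffer with CaCl2; mitochondria pelleted, washed three times, p53 cosedimentation by western blot, mt-Hsp75 loading control.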
# [5] = biological target: Cellular tumor antigen p53 (Homo sapiens) (UniProt P04637); experiment: Binding affinity to p53 transfected in human […] cells assessed as reduction in p53 bound-Bcl-2 at 15 uM after 48 hrs; format: cell-based; details: HEK293
# How it was run: (§3)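 293T cells cotransfected with Flag-tagged wild-type Bcl-xL or Bcl-2 plus wild-type p53 plasmid; compound 15 mM (so in the source) applied 24 h after transfection; lysates (1 mg protein) immunoprecipitated with anti-Flag M2 gel, bound p53 detected with HRP-conjugated DO-1.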
# [6] = biological target: Cellular tumor antigen p53 (Homo sapiens) (UniProt P04637); experiment: Inhibition of p53-dependent transcription of bax in doxorubicin-induced human U2OS cells; format: cell-based
# How it was run: (§4)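 Northern analysis of U2OS cells, p53 wild-type and shRNA p53-knockdown. Induction by UV 8.5 J m–2 or Dox […]. RNA isolated 18 h after treatment; 10 µg hybridised with 32P-labelled full-length cDNA probes for Bax, Noxa or Puma. 18S rRNA used as loading control.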
# [7] = Antiapoptotic activity against fas-induced apoptosis in mouse fibroblast assessed as cell survival at 0.1 uM to 10 uM by methylene blue assay in presence of 1 ug/ml cycloheximidine after 24 hrs; format: functional, cell-based
# [8] = biological target: Cellular tumor antigen p53 (Homo sapiens) (UniProt P04637); experiment: Inhibition of p53-dependent transcription of puma in human MCF7 cells; format: cell-based
# How it was run: (§5)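 Northern analysis of MCF7 cells, p53 wild-type and shRNA p53-knockdown. Induction by UV 8.5 J m–2 or Dox […]. RNA isolated 18 h after treatment; 10 µg hybridised with 32P-labelled full-length cDNA probes for Bax, Noxa or Puma. 18S rRNA used as loading control.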
# U2OS [9] = experiment: Induction of Bax gene expression in human U2OS cells; format: functional, cell-based; how it was run: as §2
# [10] = biological target: Cellular tumor antigen p53 (Homo sapiens) (UniProt P04637); experiment: Inhibition of p53-mediated transactivation of p21 in gamma-stimulated human BJ cells at 10 uM after 6 hrs; format: cell-based
# [11] = biological target: Cellular tumor antigen p53 (Homo sapiens) (UniProt P04637); experiment: Inhibition of p53-dependent transcription of noxa in human U2OS cells; format: cell-based; how it was run: as §4
# [12] = biological target: Cellular tumor antigen p53 (Mus musculus) (UniProt P02340); experiment: Binding affinity to p53 in gamma irradiated mouse thymocyte assessed as cytosolic p21 concentration at 10 uM after 2 hrs
# U2OS [13] = experiment: Induction of Puma gene expression in human U2OS cells; format: functional, cell-based; how it was run: as §2
# [14] = biological target: Cellular tumor antigen p53 (Homo sapiens) (UniProt P04637); experiment: Inhibition of p53-mediated transactivation of p21 in gamma-stimulated human SK-MEL-29 cells at 10 uM after 6 hrs
# [15] = biological target: Cellular tumor antigen p53 (Homo sapiens) (UniProt P04637); experiment: Inhibition of p53-dependent transcription of bax in UV-stimulated human […] cells; format: cell-based; how it was run: as §5
# [16] = biological target: Cellular tumor antigen p53 (Mus musculus) (UniProt P02340); experiment: Binding affinity to p53 in gamma irradiated mouse thymocyte assessed as cytosolic Bcl-2 concentration at 10 uM after 2 hrs
# MCF7 [17] = experiment: Induction of Bax gene expression in UV-induced human MCF7 cells; format: functional, cell-based; how it was run: as §2
# [18] = biological target: Cellular tumor antigen p53 (Homo sapiens) (UniProt P04637); experiment: Inhibition of p53-dependent transcription of puma in doxorubicin-induced human U2OS cells; format: cell-based; how it was run: as §4
# [19] = biological target: Cellular tumor antigen p53 (Homo sapiens) (UniProt P04637); experiment: Inhibition of p53-dependent transcription of bax in human U2OS cells; format: cell-based; how it was run: as §4
# [20] = biological target: Cellular tumor antigen p53 (Mus musculus) (UniProt P02340); experiment: Binding affinity to p53 in gamma irradiated mouse thymocyte assessed as cytosolic caspase 8 concentration at 10 uM after 2 hrs
# [21] = biological target: Cellular tumor antigen p53 (Homo sapiens) (UniProt P04637); experiment: Inhibition of p53-dependent transcription of noxa in doxorubicin-induced human U2OS cells; format: cell-based; how it was run: as §4
# [22] = biological target: Cellular tumor antigen p53 (Mus musculus) (UniProt P02340); experiment: Inhibition of p53-dependent transcription of puma in gamma-stimulated mouse thymocyte
# U2OS [23] = experiment: Induction of Puma gene expression in doxorubicin-induced human U2OS cells; format: functional, cell-based; how it was run: as §2
# Thymocyte [24] = experiment: Induction of Puma gene expression in mouse thymocytes; format: functional, cell-based
# Homo sapiens [25] = species on record: Homo sapiens; experiment: Induction of p21 mRNA expression in human SK-MEL-29 cells; format: functional, cell-based; how it was run: as §1
# MCF7 [26] = experiment: Induction of Bax gene expression in human MCF7 cells; format: functional, cell-based; how it was run: as §2
# HT-1080 = experiment: Antiapoptotic activity against Bax gene-induced apoptosis in human HT1080 cells transfected with pTZV3-CMV-Bax at 10 uM after 24 hrs; format: functional, cell-based
# Thymocyte [27] = experiment: Induction of p21 mRNA expression in gamma-stimulated mouse thymocytes
# [28] = biological target: Cellular tumor antigen p53 (Homo sapiens) (UniProt P04637); experiment: Inhibition of p53-mediated transactivation of promoter cyclin G in human H1299 cells at 10 uM after 48 hrs by luciferase reporter assay; format: cell-based
# U2OS [29] = experiment: Induction of Bax gene expression in doxorubicin-induced human U2OS cells; format: functional, cell-based; how it was run: as §2
# [30] = biological target: Cellular tumor antigen p53 (Homo sapiens) (UniProt P04637); experiment: Inhibition of p53 in gamma-stimulated human ConA cells assessed as effect on cell cycle distribution at 10 uM after 24 hrs; format: cell-based
# How it was run: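 ConA cells given 10 µM test agent, with or without 10 Gy gamma irradiation. Cell-cycle distribution measured 24 h later.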
# MCF7 [31] = experiment: Induction of Noxa gene expression in UV-induced human MCF7 cells; format: functional, cell-based; how it was run: as §2
# Homo sapiens [32] = species on record: Homo sapiens; experiment: Induction of p21 mRNA expression in gamma-stimulated human SK-MEL-29 cells; format: functional; how it was run: as §1
# [33] = biological target: Cellular tumor antigen p53 (Homo sapiens) (UniProt P04637); experiment: Inhibition of p53-dependent transcription of puma in UV-induced human MCF7 cells; format: cell-based; how it was run: as §5
# [34] = biological target: Cellular tumor antigen p53 (Homo sapiens) (UniProt P04637); experiment: Binding affinity to p53 transfected in human […] cells assessed as reduction in p53 bound-Bcl-xL at 15 uM after 48 hrs; format: cell-based; details: HEK293; how it was run: as §3
# [35] = biological target: Cellular tumor antigen p53 (Homo sapiens) (UniProt P04637); experiment: Binding affinity to p53 transfected in human Saos-2 cells harboring pLV-53 assessed as reduction of p53 protein in mitochondria at 10 uM after 48 hrs
# How it was run: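 Saos-2 cells infected with p53-expressing lentivirus; compound ([…] as printed) added 5 h after infection; mitochondrial and cytosolic fractions western blotted for p53 at 48 h post-infection, with mt-Hsp75 and β-actin as fraction loading controls.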
# Sequence of Cellular tumor antigen p53 (Mus musculus) (P02340 whole entry): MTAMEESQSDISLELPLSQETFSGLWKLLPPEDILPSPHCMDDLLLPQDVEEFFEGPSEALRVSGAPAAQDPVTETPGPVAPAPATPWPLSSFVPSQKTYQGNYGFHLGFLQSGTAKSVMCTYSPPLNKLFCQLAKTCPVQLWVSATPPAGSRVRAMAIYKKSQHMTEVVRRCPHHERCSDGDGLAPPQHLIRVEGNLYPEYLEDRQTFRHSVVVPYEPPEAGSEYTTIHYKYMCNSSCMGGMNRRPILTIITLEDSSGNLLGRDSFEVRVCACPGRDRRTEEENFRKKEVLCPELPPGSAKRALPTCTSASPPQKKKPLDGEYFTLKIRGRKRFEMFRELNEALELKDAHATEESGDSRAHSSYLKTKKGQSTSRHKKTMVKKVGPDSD
# Sequence of Cellular tumor antigen p53 (Homo sapiens) (P04637 whole entry, looked up): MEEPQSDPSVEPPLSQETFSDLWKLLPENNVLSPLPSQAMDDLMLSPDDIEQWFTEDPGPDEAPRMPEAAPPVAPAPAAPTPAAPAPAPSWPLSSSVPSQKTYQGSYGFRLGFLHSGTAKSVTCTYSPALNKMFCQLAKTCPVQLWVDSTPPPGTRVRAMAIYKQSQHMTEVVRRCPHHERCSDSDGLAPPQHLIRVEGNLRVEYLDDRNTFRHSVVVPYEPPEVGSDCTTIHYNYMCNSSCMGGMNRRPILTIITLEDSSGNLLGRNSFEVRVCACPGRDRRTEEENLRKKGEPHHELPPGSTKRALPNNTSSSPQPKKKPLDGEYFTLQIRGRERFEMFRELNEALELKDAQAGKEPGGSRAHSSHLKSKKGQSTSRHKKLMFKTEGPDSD
smiles,measurement,setting,value
NS(=O)(=O)C#Cc1ccccc1,inhibition,[1],Active
same,Activity,BJ,inactive
same,Activity,U2OS [2],inactive
same,Activity,MCF7 [3],inactive
same,Activity,Fibroblast,inactive
same,Activity,[4],Active
same,Activity,[5],Active
same,inhibition,[6],inactive
same,Activity,[7],inactive
same,inhibition,[8],inactive
same,Activity,U2OS [9],inactive
same,inhibition,[10],inactive
same,inhibition,[11],inactive
same,Activity,[12],inactive
same,Activity,U2OS [13],inactive
same,inhibition,[14],inactive
same,inhibition,[15],inactive
same,Activity,[16],inactive
same,Activity,MCF7 [17],inactive
same,inhibition,[18],inactive
same,inhibition,[19],inactive
same,Activity,[20],inactive
same,inhibition,[21],inactive
same,inhibition,[22],inactive
same,Activity,U2OS [23],inactive
same,Activity,Thymocyte [24],inactive
same,Activity,Homo sapiens [25],inactive
same,Activity,MCF7 [26],inactive
same,Activity,HT-1080,inactive
same,Activity,Thymocyte [27],inactive
same,inhibition,[28],inactive
same,Activity,U2OS [29],inactive
same,inhibition,[30],inactive
same,Activity,MCF7 [31],inactive
same,Activity,Homo sapiens [32],inactive
same,inhibition,[33],inactive
same,Activity,[34],Active
same,Activity,[35],Active

# From ChEMBL document CHEMBL1240314, “Small-molecule inhibitor of p53 binding to mitochondria protects mice from gamma radiation” (2006)
